KCNK3 block – human KCNK3 channel inhibitors, primary screen, CHO cells, FluxOR thallium flux, B-score. Potassium channel subfamily K member 3 (Homo sapiens), O14649. FluxOR fluorescence; stronger effect = lower value. B-score at 10 µM. 340,000 compounds, 0.84% hits;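 active = B-score under library mean minus 4 SD, starting fluorescence ratio at most library mean plus 5 SD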;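 also: more negative B-score means stronger inhibition of thallium flux through KCNK3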
KCNK9 block – KCNK9 potassium channel inhibitors, primary screen, HEK293 cells, thallium flux. FluxOR thallium flux fluorescence; stronger effect = lower value. 310,000 compounds, 1.2% hits. B-score at 10 µM;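 active = ratio B-score over 3 SD below the library mean, with starting fluorescence within 5 SD of its mean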;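 also: negative B-score means less thallium flux so channel inhibition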
Target sequence (Q9NPC2 whole entry, looked up): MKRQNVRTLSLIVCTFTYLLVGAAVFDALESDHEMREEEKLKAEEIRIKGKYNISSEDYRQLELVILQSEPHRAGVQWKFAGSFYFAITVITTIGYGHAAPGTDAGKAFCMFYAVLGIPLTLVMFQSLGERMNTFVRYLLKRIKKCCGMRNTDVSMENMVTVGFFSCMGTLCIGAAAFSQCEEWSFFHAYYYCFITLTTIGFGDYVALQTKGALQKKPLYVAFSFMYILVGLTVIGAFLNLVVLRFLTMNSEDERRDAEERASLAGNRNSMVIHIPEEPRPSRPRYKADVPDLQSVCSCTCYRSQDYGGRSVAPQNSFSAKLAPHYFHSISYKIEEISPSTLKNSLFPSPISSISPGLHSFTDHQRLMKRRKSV
KCNQ1 inh – inhibitors of human KCNQ1 channel, primary screen, cell-based, thallium flux, high-throughput. Potassium voltage-gated channel subfamily KQT member 1 (Homo sapiens), P51787. CHO-K1 KCNQ1, FluxOR thallium flux fluorescence; stronger effect = higher value. B-score at 10 µM. 310,000 compounds, 1.3% hits. AID 2642, 2010;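 active = compounds whose thallium flux B-score, printed positive for inhibition, exceeds three library SD while starting fluorescence stays within three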;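 also: channel opened by potassium depolarization with thallium stimulus after 20 min compound exposure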
KCNQ1 pot – potentiators or activators of KCNQ1 channel, primary screen, cell-based, thallium flux, high-throughput | Potassium voltage-gated channel subfamily KQT member 1 (Homo sapiens), P51787 | CHO-K1 KCNQ1, thallium flux FluxOR fluorescence; stronger effect = higher value | B-score at 10 µM | 310,000 compounds, 0.35% hits | AID 2648, 2010;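 active = fluorescence ratio B-score, a plate-corrected score, at least three library SD, with initial intensity B-score within 5 SD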
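Doses: Single concentration per compound, DMSO matched to controls | Test system: KCNQ1-transfected CHO-K1 cells | Timing: 90 min dye loading and 20 min compound exposure, both at room temperature | Measured by: Kinetic FluxOR thallium fluorescence, 10-s 1-Hz baseline, 110-s post-stimulus read | Medium: Assay buffer with matched DMSO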
Kir21 block – inhibitors of mouse Kir2.1 inward-rectifier potassium channel; HEK293-Kir2.1, FluxOR thallium flux fluorescence; stronger effect = lower value; B-score at 10 µM; 310,000 compounds, 0.85% hits; Inward rectifier potassium channel 2 (Mus musculus), P35561;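 active = fluorescence ratio B-score at or below minus 3 SD of library scores, with starting-brightness B-score within 2 SD, cut at about -4.2 in these data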;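 also: channel flux triggered by added potassium and thallium sulfate stimulus; B-score of peak minus minimum fluorescence over baseline after thallium stimulus; more negative B-score means stronger Kir2.1 block with less thallium influx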
Target sequence (P35561 whole entry, looked up): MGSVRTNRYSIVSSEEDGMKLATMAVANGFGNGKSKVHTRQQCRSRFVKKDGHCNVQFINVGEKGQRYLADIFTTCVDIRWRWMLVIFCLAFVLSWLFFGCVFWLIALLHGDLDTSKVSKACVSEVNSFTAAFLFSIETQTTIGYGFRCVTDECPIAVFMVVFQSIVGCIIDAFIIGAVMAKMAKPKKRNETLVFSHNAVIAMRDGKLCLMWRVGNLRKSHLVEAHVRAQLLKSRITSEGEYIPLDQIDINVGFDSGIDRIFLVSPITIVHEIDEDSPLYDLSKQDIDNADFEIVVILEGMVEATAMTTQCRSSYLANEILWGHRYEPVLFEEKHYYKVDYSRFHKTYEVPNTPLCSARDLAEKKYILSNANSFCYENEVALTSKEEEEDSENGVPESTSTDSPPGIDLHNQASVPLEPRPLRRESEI
hERG protect – hERG rescue from dofetilide block, primary screen, cell-based, CHO-hERG, FluxOR thallium flux, dofetilide IC70; Voltage-gated inwardly rectifying potassium channel KCNH2 (Homo sapiens), Q12809; dofetilide IC70 present; activation (rescue from dofetilide block), less the hit threshold, % at 10 µM; 310,000 compounds, 0.51% hits;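 active = activation above the mean of controls blocked by dofetilide plus 5 SD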;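 also: thallium influx through hERG after potassium depolarization seen as dye fluorescence rise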
KCNK3 inh conf – retest of human KCNK3 channel inhibitors, confirmation, CHO cells, FluxOR thallium flux, triplicate; ratio percent of control, % at 10 µM; FluxOR fluorescence; 0% buffer, 100% carvedilol maximal block; shares compounds with KCNK3 block; AID 651638, 2012; 2,400 compounds, 99% hits;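 active = ratio percent of control, averaged over triplicates, above buffer control mean plus 5 SD, cut at about 64% in these data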;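 also: ratio is the fluorescence rise from min to max over baseline after thallium stimulus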
KCNK3 noninduced – thallium flux inhibition in non-induced cells, primary screen, counter-screen for KCNK3 inhibitor project, cell-based, non-induced KCNK3 line, FluxOR thallium, triplicate | shares compounds with KCNK3 block | non-induced KCNK3 parental cells; stronger effect = lower value | thallium flux ratio (lower = more inhibition) at 10 µM | 2,400 compounds, 40% hits | AID 651747, 2012;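 active = thallium flux ratio, averaged over three wells, more than 5 SD below the buffer control mean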;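 also: host cells are CHO cells without KCNK3 induction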
A number is an active result; 0 = inactive; - = no result shown. In the library only some 3.7% were active in any assay of this set; here they are far more common.

SMILES | KCNK3 block | KCNK9 block | KCNQ1 inh | KCNQ1 pot | Kir21 block | hERG protect | KCNK3 inh conf | KCNK3 noninduced
CC(=O)c1cccc(N(CC(=O)Nc2ccc(S(=O)(=O)N3CCCC3)cc2)S(C)(=O)=O)c1 | -9.55 | 0 | 0 | 0 | 0 | 0 | 0 | 0
O=C(c1ccccc1[N+](=O)[O-])N1CCC(Cc2ccccc2)CC1 | 0 | 0 | 0 | 0 | 0 | 0 | - | -
COC(=O)C1=C(C)N(C)C(C)=C(C(=O)OC)C1c1ccc(F)c(Br)c1 | -9.12 | 0 | 0 | 0 | 0 | 0 | 109.7 | 0
Oc1ccccc1/C=N/NC(=S)NC1CC2C=CC1C2 (stereo not drawn) | 0 | 0 | 0 | 0 | 0 | 0 | - | -
CCc1nc(N2CCCCC2)c2oc3ccccc3c2n1 | 0 | 0 | 0 | 0 | 0 | 0 | - | -
O=S(=O)(c1ccccc1)N1CCN(c2ccnc3cc(Cl)ccc23)CC1 | -9.25 | 0 | 0 | 0 | 0 | 0 | 98.0 | 0
CC(=O)c1cccc(N(CC(=O)Nc2ccc(S(=O)(=O)N3CCOCC3)cc2)S(C)(=O)=O)c1 | 0 | 0 | 0 | 0 | 0 | 0 | - | -
CC(=O)NN1C(=O)/C(=C\c2ccc(O)cc2)SC1=S | 0 | 0 | 0 | 0 | 0 | 0 | - | -
Cc1cccc(NC(=S)N(Cc2ccco2)C(C)c2cccs2)c1 (stereo not drawn) | -9.7 | 0 | 0 | 0 | 0 | 0 | 94 | 0
C(=C\CSc1nnnn1-c1ccccc1)/CSc1nnnn1-c1ccccc1 | -9.68 | 0 | 0 | 0 | 0 | 0 | 106.3 | 0
c1ccc(COn2nnc3ccccc32)c(COn2nnc3ccccc32)c1 | -9.67 | 0 | 0 | 0 | -5.7 | 0 | 102.3 | 0
CCN(CC)c1nc(-c2ccccc2)nc2ccccc12 | -9.51 | 0 | 0 | 0 | 0 | 0 | 129.0 | 0
Cc1ccc2nccc(C(=O)N3CCCC(Nc4ccc(C)c(C)c4)C3)c2c1 (stereo not drawn) | 0 | 0 | 0 | 0 | 0 | 0 | - | -
Cc1ccc(-c2n[nH]c(Cc3ccccc3)n2)cc1 | 0 | 0 | 0 | 0 | 0 | 0 | - | -
Cc1ccc(CNC(=O)Cn2c(=O)oc3ccccc32)o1 | -12 | 0 | 0 | 0 | 0 | 0 | 77 | 0
CC(C)N(CC(O)COc1ccc(CC(N)=O)cc1)CC(O)COc1ccc(CC(N)=O)cc1 (stereo not drawn) | 0 | 0 | 0 | 0 | 0 | 0 | - | -
O=C(COc1ccccc1)Nc1ccccc1N1CCCCC1 | -10.5 | 0 | 0 | 0 | 0 | 0 | 127.7 | 0
COc1cc(/C=C2\SC(c3ccc(C)cc3)=NC2=O)ccc1O | -9.37 | 0 | 0 | 0 | 0 | 0 | 142.0 | 0.099
Cc1nn(-c2ccc(Cl)c(Cl)c2)c(=O)c2ccccc12 | -11 | 0 | 0 | 0 | 0 | 0 | 105 | 0
CC[n+]1c(/C=C/N(C)c2ccccc2)oc2ccc(F)cc21 | 0 | 0 | 0 | 0 | 0 | 0 | - | -
CC(C)Cc1nc(N2CCC(C(N)=O)CC2)c2nnn(Cc3ccccc3)c2n1 | 0 | 0 | 0 | 0 | 0 | 0 | - | -
O=C1NC[C@H](Cc2ccccc2)N(CC2CCN(CCC34CC5CC(CC(C5)C3)C4)CC2)C1=O | 0 | - | - | - | - | - | - | -
O=C(Cc1ccccc1)Nc1cccc(-c2nc3ncccc3o2)c1 | -10.3 | 0 | 0 | 0 | 0 | 0 | 64.3 | 0
CCCCN(C(=O)COC(=O)CSc1cc(C)c2ccccc2n1)c1c(N)n(CCC)c(=O)[nH]c1=O | 0 | 0 | 0 | 0 | 0 | 0 | - | -
O=C(Nc1nc(-c2ccccc2)cs1)C1c2ccccc2Oc2ccccc21 | -8.8 | -7.2 | 0 | 0 | 0 | 0 | 119 | 0
SMILES | KCNK3 block | KCNK9 block | KCNQ1 inh | KCNQ1 pot | Kir21 block | hERG protect | KCNK3 inh conf | KCNK3 noninduced
C/C(=N\Nc1cccc2cccnc12)c1ccccc1O | -10 | 0 | 0 | 0 | 0 | 0 | 108 | 0
Cc1cc(Nc2ccccc2)nn1C(=O)c1ccc([N+](=O)[O-])cc1 | 0 | 0 | 0 | 0 | 0 | 0 | - | -
Cc1ccc(NC(=O)c2cc(C(C)(C)C)nn2Cc2ccccc2)cc1 | -16.2 | 0 | 0 | 0 | 0 | 0 | 147.7 | 0
COC(=O)C1=C(C)N=C2SC(C)C(=O)N2C1c1cccs1 (stereo not drawn) | -11.9 | 0 | 0 | 0 | 0 | 0 | 0 | 0
CCN(CC)C(=O)C1CCCN(c2ccc([N+](=O)[O-])cc2/C=N/NC(=O)c2cccc(O)c2)C1 (stereo not drawn) | -14.3 | 0 | 0 | 0 | 0 | 0 | 90.7 | 0
Cc1nc(NCCc2ccccc2)c2nnn(Cc3ccccc3Cl)c2n1 | 0 | 0 | 0 | 0 | 0 | 0 | - | -
CC(C)(C)c1cc(C(=O)NNc2cc(C(F)(F)F)ccc2Cl)n(Cc2ccccc2)n1 | -18.5 | 0 | 8 | 0 | 0 | 0 | 139.0 | 0.131
CCOC(=O)c1c(O)c2cccc3c2n(c1=O)CC3 | -9.1 | 0 | 0 | 0 | 0 | 0 | 100 | 0
CCOc1ccccc1Nc1ccnc2cc(Cl)ccc12 | 0 | 0 | 0 | 0 | 0 | 0 | - | -
Cc1cc(C)c2nc3sc(C(=O)N4CCOCC4)c(N)c3cc2c1 | -10.7 | 0 | 0 | 0 | 0 | 0 | 115.0 | 0.133
O=C(N/N=C/C1C(c2ccccc2)C1(Cl)Cl)c1cccc(Br)c1 (stereo not drawn) | -13 | -7.35 | 10 | 0 | 0 | 0 | 114.7 | 0
O=C(O)C1C2C=CC(C2)C1C(=O)NCc1ccc2c(c1)OCO2 (stereo not drawn) | -8.95 | 0 | 0 | 0 | 0 | 0 | 89.7 | 0
CCc1nc(N2CCN(C(=S)NCCCOC)CC2)c2c3c(sc2n1)CCCC3 | -8.87 | 0 | 0 | 0 | 0 | 0 | 95.3 | 0.15
CCOc1ccccc1CNC(c1ccccc1)c1ccccc1 | -10.3 | 0 | 0 | 0 | 0 | 0 | 67.0 | 0.157
COc1cc(NC(=O)c2ccccc2Cl)c2ncccc2c1 | -9.12 | 0 | 0 | 0 | 0 | 0 | 119.3 | 0.151
Cc1[nH][nH]c(=O)c1C(c1ccc(-c2ccc(C(=O)O)cc2)o1)c1c(C)[nH][nH]c1=O | 0 | - | - | - | - | - | - | -
COc1ccc(CN(C)CC(=O)Nc2cccc3ccccc23)cc1F | -11 | 0 | 0 | 0 | 0 | 0 | 91 | 0
